ChEMBL document CHEMBL3272173, “Synthesis and biological activity of peptide antagonists of luliberin (luteinizing hormone-releasing hormone)” (J Med Chem, 1979)
Values joined by “and” are separate entries in the source; they are usually repeats but may differ in a detail not shown here. Identical values can stand only once. Peptide text beside a SMILES is read from it. * marks the point of attachment. Cbz = O=C(OCc1ccccc1)*; Bn = c1ccc(C*)cc1

Legend:
Rattus norvegicus [1] = assay: Antiovulatory activity in sc dosed CD rat assessed as blockade of ovulation administered as six doses at 1200, 1230, 1300, 1350, 1400 and 1450 hrs during proestrus stage measured during estrus stage by dissecting microscopic analysis; format: functional
Summary of the method: (§1)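 Cycling Charles River CD rats were given six subcutaneous injections of analogue in 0.1 mL propylene glycol on the afternoon of proestrus, and controls received vehicle alone. Rats were killed the next morning (estrus). Ovulating animals were scored and ova in the oviducts were counted under a dissecting microscope.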

Rattus norvegicus [2] = assay: Antiovulatory activity in CD rat assessed as blockade of ovulation at 0.3 mg, sc administered as six doses at 1200, 1230, 1300, 1350, 1400 and 1450 hrs during proestrus stage measured during estrus stage by dissecting microscopic analysis; format: functional; summary of the method: as §1
Rattus norvegicus [3] = assay: Antiovulatory activity in CD rat assessed as blockade of ovulation at 3 mg, sc administered as six doses at 1200, 1230, 1300, 1350, 1400 and 1450 hrs during proestrus stage measured during estrus stage by dissecting microscopic analysis; format: functional; summary of the method: as §1
[4] = target: T1, Gonadotropin-releasing hormone receptor (Rattus norvegicus) (UniProt P30969); assay: In vitro antagonist activity at GNRHR in CD rat anterior pituitary gland assessed as inhibition of LH-RH-stimulated LH release at compound to LH-RH molar ratio of 200 after 4 hrs by radioimmunoassay; settings: concentration not given here
T1 sequence (whole entry): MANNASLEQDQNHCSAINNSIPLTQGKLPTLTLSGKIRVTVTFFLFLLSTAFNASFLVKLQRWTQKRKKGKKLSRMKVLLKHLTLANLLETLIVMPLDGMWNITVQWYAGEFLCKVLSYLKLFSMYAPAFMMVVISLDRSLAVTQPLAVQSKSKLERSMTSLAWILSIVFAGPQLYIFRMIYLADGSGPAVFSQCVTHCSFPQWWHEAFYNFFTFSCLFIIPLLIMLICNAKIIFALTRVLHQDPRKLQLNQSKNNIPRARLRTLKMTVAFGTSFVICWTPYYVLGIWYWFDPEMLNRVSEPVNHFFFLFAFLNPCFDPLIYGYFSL
Summary of the method: (§2)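 Anterior pituitaries from diestrus CD rats (200-250 g) were dissociated enzymatically (collagenase, hyaluronidase, then Viokase). Cells were cultured 4 days at 1.67 × 10^5 cells/mL in DME with 10% horse serum and 2.5% fetal calf serum, then washed serum-free. Duplicate cultures received LH-RH (2-5 × 10^-10 M) with a single analogue concentration in serum-free DME for 4 h at 37 °C. LH in the medium was measured by RIA and reported as % inhibition of LH-RH-stimulated release.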

[5] = target: T1, Gonadotropin-releasing hormone receptor (Rattus norvegicus); assay: In vitro antagonist activity at GNRHR in CD rat anterior pituitary gland assessed as inhibition of LH-RH-stimulated LH release at compound to LH-RH molar ratio of 4000 after 4 hrs by radioimmunoassay; settings: concentration not given here; summary of the method: as §2
Rattus norvegicus [6] = assay: Antiovulatory activity in CD rat assessed as blockade of ovulation at 1 mg, sc administered as six doses at 1200, 1230, 1300, 1350, 1400 and 1450 hrs during proestrus stage measured during estrus stage by dissecting microscopic analysis; format: functional; summary of the method: as §1
[7] = target: T1, Gonadotropin-releasing hormone receptor (Rattus norvegicus); assay: In vitro antagonist activity at GNRHR in CD rat anterior pituitary gland assessed as inhibition of LH-RH-stimulated LH release at compound to LH-RH molar ratio of 28 after 4 hrs by radioimmunoassay; settings: concentration not given here; summary of the method: as §2
[8] = target: T1, Gonadotropin-releasing hormone receptor (Rattus norvegicus); assay: In vitro antagonist activity at GNRHR in CD rat anterior pituitary gland assessed as inhibition of LH-RH-stimulated LH release at compound to LH-RH molar ratio of 10 after 4 hrs by radioimmunoassay; settings: concentration not given here; summary of the method: as §2
Rattus norvegicus [9] = assay: Antiovulatory activity in CD rat assessed as blockade of ovulation at 5 mg, sc administered as six doses at 1200, 1230, 1300, 1350, 1400 and 1450 hrs during proestrus stage measured during estrus stage by dissecting microscopic analysis; format: functional; summary of the method: as §1
[10] = target: T1, Gonadotropin-releasing hormone receptor (Rattus norvegicus); assay: In vitro antagonist activity at GNRHR in CD rat anterior pituitary gland assessed as ratio of molar concentration of compound to LH-RH for inhibition of LH-RH-stimulated LH release after 4 hrs by radioimmunoassay
Summary of the method: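 Monolayers were cultured 4 days from dissociated anterior pituitary cells of diestrus CD rats. They were exposed in duplicate to LH-RH (2-5 × 10^-10 M) plus multiple analogue concentrations in serum-free DME for 4 h at 37 °C. LH in the medium was measured by radioimmunoassay. The ED50 molar ratio is the analogue:LH-RH molar ratio giving 50% inhibition of LH-RH-stimulated LH release.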

[11] = target: T1, Gonadotropin-releasing hormone receptor (Rattus norvegicus); assay: In vitro antagonist activity at GNRHR in CD rat anterior pituitary gland assessed as inhibition of LH-RH-stimulated LH release at compound to LH-RH molar ratio of 20 after 4 hrs by radioimmunoassay; settings: concentration not given here; summary of the method: as §2
[12] = target: T1, Gonadotropin-releasing hormone receptor (Rattus norvegicus); assay: In vitro antagonist activity at GNRHR in CD rat anterior pituitary gland assessed as inhibition of LH-RH-stimulated LH release at compound to LH-RH molar ratio of 2800 after 4 hrs by radioimmunoassay; settings: concentration not given here; summary of the method: as §2
[13] = target: T1, Gonadotropin-releasing hormone receptor (Rattus norvegicus); assay: In vitro antagonist activity at GNRHR in CD rat anterior pituitary gland assessed as inhibition of LH-RH-stimulated LH release at compound to LH-RH molar ratio of 100 after 4 hrs by radioimmunoassay; settings: concentration not given here; summary of the method: as §2

Compound	ED50 (Rattus norvegicus [1]) [mg]	inhibition (INH) (Rattus norvegicus [6]) [%]	ED50 [10]	also measured
CC(=O)O.CCNC(=O)[C@@H]1CCCN1C(=O)[C@H](CCCNC(=N)N)NC(=O)[C@H](CC(C)C)NC(=O)[C@H](NC(=O)[C@H](Cc1ccc(O)cc1)NC(=O)[C@H](CO)NC(=O)[C@H](Cc1c[nH]c2ccccc12)NC(=O)[C@H](CCC(N)=O)NC(=O)OCc1ccccc1)[C@@H](O)c1ccccc1	0.1			inhibition (INH) (Rattus norvegicus [2]): 100%
CC(=O)O.CCNC(=O)[C@@H]1CCCN1C(=O)[C@H](CCCNC(=N)N)NC(=O)[C@H](CC(C)C)NC(=O)[C@H]1CCCN1C(=O)[C@H](Cc1ccc(O)cc1)NC(=O)[C@H](CO)NC(=O)[C@H](Cc1c[nH]c2ccccc12)NC(=O)[C@H](CCC(N)=O)NC(=O)OCc1ccccc1	1			inhibition (INH) (Rattus norvegicus [3]): 100%; inhibition [4]: 74%
CC(C)C[C@H](NC(=O)CNC(=O)[C@H](Cc1ccc(O)cc1)NC(=O)[C@H](CO)NC(=O)[C@H](Cc1c[nH]c2ccccc12)NC(=O)[C@H](Cc1cnc[nH]1)NC(=O)OCc1ccccc1)C(=O)N[C@@H](CCCNC(=N)N)C(=O)N1CCC[C@H]1C(=O)O (HELM PEPTIDE1{[O=C(OCc1ccccc1)[*:2]].H.W.S.Y.G.L.R.P}$$$$V2.0)				inhibition [5]: 10%
CC(C)C[C@H](NC(=O)CNC(=O)[C@H](Cc1ccc(O)cc1)NC(=O)[C@H](CO)NC(=O)[C@H](Cc1c[nH]c2ccccc12)NC(=O)[C@H](CCC(N)=O)NC(=O)OCc1ccccc1)C(=O)N[C@@H](CCCNC(=N)N)C(=O)N1CCC[C@H]1C(=O)NCC(N)=O.Cl (HELM PEPTIDE1{[O=C(OCc1ccccc1)[*:2]].Q.W.S.Y.G.L.R.P.G.[am]}$$$$V2.0)	>1			inhibition [5]: 33%
CCNC(=O)[C@@H]1CCCN1C(=O)[C@H](CCCNC(=N)N)NC(=O)[C@H](CC(C)C)NC(=O)[C@@H](CCSC)NC(=O)[C@H](Cc1ccc(O)cc1)NC(=O)[C@H](CO)NC(=O)[C@H](Cc1c[nH]c2ccccc12)NC(=O)[C@H](CCC(N)=O)NC(=O)OCc1ccccc1.Cl	3			inhibition (INH) (Rattus norvegicus [3]): 60%; inhibition [4]: 85%
CC(=O)O.CCNC(=O)[C@@H]1CCCN1C(=O)[C@H](CCCNC(=N)N)NC(=O)[C@H](CC(C)C)NC(=O)[C@@H](CCC(N)=O)NC(=O)[C@H](Cc1ccc(O)cc1)NC(=O)[C@H](CO)NC(=O)[C@H](Cc1c[nH]c2ccccc12)NC(=O)[C@H](CCC(N)=O)NC(=O)OCc1ccccc1	>1	20		inhibition [7]: 77%
CCNC(=O)[C@@H]1CCCN1C(=O)[C@H](CCCNC(=N)N)NC(=O)[C@H](CC(C)C)NC(=O)[C@@H](Cc1ccccc1)NC(=O)[C@H](Cc1ccc(O)cc1)NC(=O)[C@H](CO)NC(=O)[C@H](Cc1c[nH]c2ccccc12)NC(=O)[C@H](COCc1ccccc1)NC(=O)OCc1ccccc1.Cl	2.5		1.3 molar ratio	inhibition [8]: 93%; inhibition (INH) (Rattus norvegicus [9]): 80%
CCNC(=O)[C@@H]1CCCN1C(=O)[C@H](CCCNC(=N)N)NC(=O)[C@H](CC(C)C)NC(=O)[C@@H](Cc1c[nH]c2ccccc12)NC(=O)[C@H](Cc1ccc(O)cc1)NC(=O)[C@H](CO)NC(=O)[C@H](Cc1c[nH]c2ccccc12)NC(=O)[C@@H](NC(=O)OCc1ccccc1)[C@@H](C)CC.Cl	>5		1.5 molar ratio	inhibition (INH) (Rattus norvegicus [9]): 0%; inhibition [11]: 100%
CC(=O)O.CCNC(=O)[C@@H]1CCCN1C(=O)[C@H](CCCNC(=N)N)NC(=O)[C@H](CC(C)C)NC(=O)[C@@H](Cc1ccccc1)NC(=O)[C@H](Cc1ccc(O)cc1)NC(=O)[C@H](CO)NC(=O)[C@H](Cc1c[nH]c2ccccc12)NC(=O)[C@H](CCC(N)=O)NC(=O)OCc1ccccc1	>5			inhibition (INH) (Rattus norvegicus [9]): 0%
COc1ccc(COC(=O)N[C@@H](COCc2ccccc2)C(=O)N[C@@H](Cc2c[nH]c3ccccc23)C(=O)N[C@@H](CO)C(=O)N[C@@H](Cc2ccc(O)cc2)C(=O)N[C@H](Cc2ccccc2)C(=O)N[C@@H](CC(C)C)C(=O)N[C@@H](CCCNC(=N)N)C(=O)N2CCC[C@H]2C(=O)NCC(N)=O)cc1.Cl	>1	40	1.3 molar ratio	inhibition [8]: 100%
CC(C)C[C@H](NC(=O)[C@@H](Cc1ccccc1)NC(=O)[C@H](Cc1ccc(O)cc1)NC(=O)[C@H](CO)NC(=O)[C@H](Cc1c[nH]c2ccccc12)NC(=O)[C@H](COCc1ccccc1)NC(=O)OCc1ccccc1)C(=O)N[C@@H](CCCNC(=N)N)C(=O)N1CCC[C@H]1C(=O)NCC(N)=O.Cl	>3		1.5 molar ratio	inhibition [8]: 90%; inhibition (INH) (Rattus norvegicus [3]): 40%
CC(C)C[C@H](NC(=O)CNC(=O)[C@H](Cc1ccc(O)cc1)NC(=O)[C@H](CO)NC(=O)[C@H](Cc1c[nH]c2ccccc12)NC(=O)[C@H](COCc1ccccc1)NC(=O)OCc1ccccc1)C(=O)N[C@@H](CCCNC(=N)N)C(=O)N1CCC[C@H]1C(=O)NCC(N)=O.Cl (Cbz-S(Bn)WSYGLRPG-NH2)			100 molar ratio	inhibition (INH) (Rattus norvegicus [3]): 20%; inhibition [12]: 100%
CC(C)C[C@H](NC(=O)CNC(=O)[C@H](Cc1ccc(O)cc1)NC(=O)[C@H](CO)NC(=O)[C@H](Cc1c[nH]c2ccccc12)NC(=O)[C@H](Cc1cnc[nH]1)NC(=O)OCc1ccccc1)C(=O)N[C@@H](CCCNC(=N)N)C(=O)N1CCC[C@H]1C(=O)NCC(=O)O (HELM PEPTIDE1{[O=C(OCc1ccccc1)[*:2]].H.W.S.Y.G.L.R.P.G}$$$$V2.0)				inhibition [5]: 17%
CC(=O)O.CCNC(=O)[C@@H]1CCCN1C(=O)[C@H](CCCNC(=N)N)NC(=O)[C@H](CC(C)C)NC(=O)[C@@H](Cc1ccccc1)NC(=O)[C@H](Cc1ccc(O)cc1)NC(=O)[C@H](CO)NC(=O)[C@H](Cc1c[nH]c2ccccc12)NC(=O)[C@H](CCC(=O)NCc1ccccc1)NC(=O)OCc1ccccc1	>1	0	2.7 molar ratio and 1.3 molar ratio	inhibition [8]: 62%; inhibition [11]: 71%
CC(C)C[C@H](NC(=O)CNC(=O)[C@H](Cc1ccc(O)cc1)NC(=O)[C@H](CO)NC(=O)[C@H](Cc1c[nH]c2ccccc12)NC(=O)[C@H](CCC(=O)NCc1ccccc1)NC(=O)OCc1ccccc1)C(=O)N[C@@H](CCCNC(=N)N)C(=O)N1CCC[C@H]1C(=O)NCC(N)=O.Cl (HELM PEPTIDE1{[O=C(OCc1ccccc1)[*:2]].E.W.S.Y.G.L.R.P.G.[am]}|CHEM1{[c1ccc(CN[*:1])cc1]}$PEPTIDE1,CHEM1,2:R3-1:R1$$$V2.0)	>1	40	360 molar ratio	inhibition [13]: 96%
CCNC(=O)[C@@H]1CCCN1C(=O)[C@H](CCCNC(=N)N)NC(=O)[C@H](CC(C)C)NC(=O)[C@@H](CC(C)C)NC(=O)[C@H](Cc1ccc(O)cc1)NC(=O)[C@H](CO)NC(=O)[C@H](Cc1c[nH]c2ccccc12)NC(=O)[C@H](CCC(N)=O)NC(=O)OCc1ccccc1.Cl	>1	20	22.3 molar ratio	inhibition [7]: 60%
